Data on 6 compounds can be found in publication PMC10205660 (Chemistry (Weinheim an der Bergstrasse, Germany), 2023).

One experiment deals with A549 (lung cancer). The experiment can be described thus: Antiproliferative activity, A549. Type of experiment: cell-based.
The test system of a further experiment is MCF7 (breast cancer). Kind of experiment: Antiproliferative activity, MCF7. The class given is cell-based.
For a further experiment, the system named is K562 (leukemia). The experiment can be described thus: Antiproliferative activity, K562. The class given is cell-based.
For the next experiment, the system named is MRC5. As to conditions: read-out: IC50 against normal cell line MRC5; cited from earlier work.
Experiment [1] concerns Hsp90-dependent client proteins (pAkt, Cyclin D1, GLUT1), Hsp70, Hsp90 in MCF7 cells. As to conditions: MCF7, 48-hour incubation; cited from earlier work.
The test system of a further experiment is HEK293. Conditions: read-out: IC50 against normal cell line HEK293; cited from earlier work.
Experiment [2] concerns Hsp90-dependent client proteins (pAkt, Cyclin D1, GLUT1), Hsp70, Hsp90 in MCF7 cells. Type of experiment: cell-based. Conditions: MCF7, 48 h, Western blot; versus vehicle 0.25% DMSO. The method in brief: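 MCF7 cells exposed to test compound at the stated amounts for 48 h, alongside vehicle (0.25% DMSO) and 1 μM geldanamycin as the reference Hsp90 inhibitor. Cell lysates were immunoblotted for pAkt, Cyclin D1, GLUT1, Hsp70, Hsp90 and F1F0 ATP synthase.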
Background: Immunoblotting shows a protein as a band on a membrane.

In experiment [3] the test system is MCF7, K562 and A549 cell lines. Kind of experiment: Antiproliferative activity, statements in text without a single cell line. Conditions: versus cruentaren A; cell line not stated. The class given is cell-based.
Where [4] appears, read: Homo sapiens, A549, read-out: IC50 values A549.
Setting [5] is: Homo sapiens, MCF7, read-out: IC50 values MCF7, MCF7.
The mark [6] stands for this setting: Homo sapiens, K562, read-out: IC50 values K562, K562.

Like-named read-outs stand apart in the source and are kept apart here.

By IC50 is commonly meant the concentration that gives 50% inhibition.

Turning to `CCCC(O)C(C)C(=O)NC/C=C\CC(C)C(O)C(C)C1C/C=C\CC(C)C(O)Cc2cc(OC)cc(O)c2C(=O)O1` (centres unmarked) [Compound 1, Cruentaren A, reference compound], the IC50 in the experiment on A549 (lung cancer) (read-out: IC50 values A549, A549) is 0.75 nM; in the experiment with MCF7 (breast cancer) (read-out: IC50 values MCF7, MCF7), 4.67 nM; in the experiment with K562 (leukemia) (read-out: IC50 values K562, K562), 1.5 nM; in the experiment on MRC5, greater than 500 nM; in the experiment with HEK293 it was greater than 500 nM. In addition, in experiment [1], the “degradation of Hsp90-dependent client proteins” value is “induced the degradation”.
In the case of `CCC[C@H](O)[C@@H](C)C(=O)NC/C=C\C[C@@H](C)[C@@H](O)[C@H](C)[C@@H]1C/C=C\C[C@H](C)[C@H](OC(=O)[C@@H](C)N)Cc2cc(OC)cc(O)c2C(=O)O1` [Compound 4, (3S,8S,9R,Z)-14-hydroxy-3-((2S,3R,4R,Z)-3-hydroxy-8-((2R,3S)-3-hydroxy-2-methylhexanamido)-4-methyloct-6-en-2-yl)-12-methoxy-8-methyl-1-oxo-3,4,7,8,9,10-hexahydro-1H-benzo[c][1]oxacyclododecin-9-yl D-alaninate], the results for the IC50 in the experiment with A549 (lung cancer) (setting [4]), with MCF7 (breast cancer) (setting [5]) and with K562 (leukemia) (setting [6]) were 2450 nM, 55.5 nM and 1320 nM, respectively. For the same compound, the “levels of Hsp70 and Hsp90 (heat shock response)” value (“levels of Hsp70 and Hsp90” for short) in experiment [2] is “remained at the same level as vehicle control”.
As to `CCC[C@H](O)[C@@H](C)C(=O)NC[C@H](O)[C@H](O)C[C@@H](C)[C@@H](O)[C@H](C)[C@@H]1C/C=C\C[C@H](C)[C@H](O)Cc2cc(OC)cc(O)c2C(=O)O1` [Compound 14, (2R,3S)-N-((2S,3R,5R,6R,7S)-7-((3S,8S,9R,Z)-9,14-dihydroxy-12-methoxy-8-methyl-1-oxo-3,4,7,8,9,10-hexahydro-1H-benzo[c][1]oxacyclododecin-3-yl)-2,3,6-trihydroxy-5-methyloctyl)-3-hydroxy-2-methylhexanamide], the IC50 was found to be 1540 nM in the experiment on A549 (lung cancer) (setting [4]), 189 nM in the experiment on MCF7 (breast cancer) (setting [5]) and 1270 nM in the experiment on K562 (leukemia) (setting [6]). The “fold reduction in activity compared to cruentaren A” value in experiment [3] is given as ~ 40 fold.
In the case of `CCC[C@H](O)[C@@H](C)C(=O)NC[C@@H]1C[C@@H]1C[C@@H](C)[C@@H](O)[C@H](C)[C@@H]1C/C=C\C[C@H](C)[C@H](O)Cc2cc(OC)cc(O)c2C(=O)O1` [Compound 15, (2R,3S)-N-(((1R,2R)-2-((2R,3R,4S)-4-((3S,8S,9R,Z)-9,14-dihydroxy-12-methoxy-8-methyl-1-oxo-3,4,7,8,9,10-hexahydro-1H-benzo[c][1]oxacyclododecin-3-yl)-3-hydroxy-2-methylpentyl)cyclopropyl)methyl)-3-hydroxy-2-methylhexanamide], the IC50 in the experiment on A549 (lung cancer) (setting [4]) worked out at 1240 nM; in the experiment with MCF7 (breast cancer) (setting [5]) it was 520 nM; with K562 (leukemia) (setting [6]), 1120 nM. Moreover, the “fold reduction in activity compared to cruentaren A” value in experiment [3] stood at 100 fold.
For the compound `CCC[C@H](O)[C@@H](C)C(=O)NC/C=C/C[C@@H](C)[C@@H](O)[C@H](C)[C@@H]1C/C=C\C[C@H](C)[C@H](O)Cc2cc(OC)cc(O)c2C(=O)O1` [Compound 16, (2R,3S)-N-((5R,6R,7S,E)-7-((3S,8S,9R,Z)-9,14-dihydroxy-12-methoxy-8-methyl-1-oxo-3,4,7,8,9,10-hexahydro-1H-benzo[c][1]oxacyclododecin-3-yl)-6-hydroxy-5-methyloct-2-en-1-yl)-3-hydroxy-2-methylhexanamide], the IC50 was determined as 1750 nM with A549 (lung cancer) (setting [4]), 6.37 nM with MCF7 (breast cancer) (setting [5]) and 48.3 nM with K562 (leukemia) (setting [6]). Besides, in experiment [2], the “levels of Hsp70 and Hsp90” value is “remained at the same level as vehicle control”.
`COC1=C2C[C@@H](C)C[C@H](OC)[C@H](O)[C@@H](C)/C=C(\C)[C@H](OC(N)=O)[C@@H](OC)/C=C\C=C(/C)C(=O)NC(=CC1=O)C2=O` [geldanamycin, reference compound]: the “levels of Hsp70 and Hsp90” value in experiment [2] is listed as “increased”.
